Reference: article PMC3846294 (Chemical research in toxicology, 2013)
Read-outs that look alike come from different tables or passages of the source.

Legend:
[1] = biological target: T1, hSULT2A1 (Homo sapiens, UniProt Q06520); experiment: Structural modification of hSULT2A1 by quinones, proteolytic digestion and LC/MS; settings: 15 μM hSULT2A1 with 250 μM quinone, 1 h, pH 8.0, 25 °C
T1 sequence (Q06520 1-285): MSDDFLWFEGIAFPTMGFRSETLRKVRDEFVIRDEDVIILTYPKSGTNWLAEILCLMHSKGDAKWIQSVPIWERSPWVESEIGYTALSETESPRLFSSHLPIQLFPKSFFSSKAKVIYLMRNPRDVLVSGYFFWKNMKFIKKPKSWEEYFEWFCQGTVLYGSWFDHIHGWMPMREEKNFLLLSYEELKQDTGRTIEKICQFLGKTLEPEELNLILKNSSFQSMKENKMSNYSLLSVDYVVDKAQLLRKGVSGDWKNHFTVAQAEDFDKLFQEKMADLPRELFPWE
Outline: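 Recombinant hSULT2A1 was expressed in E. coli BL21(DE3), purified, and desalted of DTT into 50 mM Tris-HCl pH 8.0. 15 μg enzyme was reacted with quinone (17:1 molar ratio), then alkylated with 45 mM final 4-vinylpyridine for 1 h. Digestion used 0.6 μg trypsin with 10% v/v acetonitrile at 37 °C for 16 h, plus 1 μg Glu-C where needed. Peptides were analysed by LC/MS.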

[2] = biological target: T1, hSULT2A1; experiment: Binding of PAP to quinone-pretreated hSULT2A1; settings: in the absence of DHEA; pretreatment with 10 μM quinone
Outline: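 Purified recombinant hSULT2A1 was expressed in E. coli BL21(DE3) and pretreated with test compound for 1 h at 25 °C. It was then placed at 15 nM final (dimer) in 0.25 M potassium phosphate, pH 7.4, without DHEA, 20 min before titration. PAP was added to 0.5–300 μM final at 37 °C. Intrinsic fluorescence (ex 290/em 347 nm) was read 10 s after each addition, dilution-corrected, in duplicate. Dissociation constants were derived.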

[3] = biological target: T1, hSULT2A1; type: biochemical; settings: 100-fold dilution, 0.5 μM DHEA (Figure 4)
Outline: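 E. coli-expressed, purified hSULT2A1 was preincubated with test compound for 1 h at 25 °C, then diluted 100-fold into a standard assay containing 0.5 μM 3H-DHEA. The mixture was prewarmed at 37 °C for 2 min, and the reaction was started with 30 ng of enzyme. It ran for 3 or 4 min at 37 °C to keep initial velocity. Runs were in triplicate, mean ± SD, compared with untreated enzyme by paired two-tailed t test (p < 0.05).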

| Compound | Protein adducts at cysteines of hSULT2A1 [1] | Binding of PAP to the pretreated enzyme [2] | Catalytic activity of hSULT2A1 following preincubation with PBQ ([3]; PBQ 0.5 μM or 1.0 μM) | Catalytic activity of hSULT2A1 following preincubation with PBQ ([3]; PBQ 5.0 μM or higher) |
| --- | --- | --- | --- | --- |
| 4′-chlorophenyl-2,5-benzoquinone [4′-Cl-BQ] | protein adducts were observed at Cys55 and Cys199 | no detectable binding of PAP | – | – |
| O=C1C=CC(=O)C(c2ccccc2Cl)=C1 [2′-Cl-BQ, 2′-chlorophenyl-2,5-benzoquinone] | protein adducts were observed at Cys55 and Cys199 | no detectable binding of PAP | – | – |
| O=C1C=C(Cl)C(=O)C(c2ccc(Cl)cc2)=C1Cl [3,6,4′-triCl-BQ, 4′-chlorophenyl-3,6-dichloro-2,5-benzoquinone] | a dichlorinated adduct was found in the digested peptides containing Cys55 and Cys199 | – | – | – |
| O=C1C=CC(=O)C(c2ccccc2)=C1 [PBQ, phenyl-2,5-benzoquinone] | protein adducts were observed at Cys55 and Cys199 | – | increase in the catalytic activity | decreases in catalytic activity |
